Test results taken from publication PMC10692362 (Acta Pharmaceutica Sinica. B, 2023).
Substitutions are numbered along the chain they refer to. Where “and” joins values, the source holds several entries; their conditions need not be identical. Equal values may be shown once. Read-outs that look alike come from different tables or passages of the source. Peptide text beside a SMILES is read from it. * marks the point of attachment. Cbz = O=C(OCc1ccccc1)*

Assays:
ERα [1] = experiment: Immunoblot analysis of ERα degradation across ERα^WT and ERα^MUT BC cell lines; assay type: cell-based, human; conditions: 10 μmol/L MG-132 alone
ERα C530S mutant = molecular target: T1, ERα C530S mutant (Homo sapiens, UniProt P03372, C530S); experiment: Transcriptional activity; assay type: cell-based; conditions: HEK-293T^C530S cells, compared with wild type
T1 sequence (P03372 1-595 C530S): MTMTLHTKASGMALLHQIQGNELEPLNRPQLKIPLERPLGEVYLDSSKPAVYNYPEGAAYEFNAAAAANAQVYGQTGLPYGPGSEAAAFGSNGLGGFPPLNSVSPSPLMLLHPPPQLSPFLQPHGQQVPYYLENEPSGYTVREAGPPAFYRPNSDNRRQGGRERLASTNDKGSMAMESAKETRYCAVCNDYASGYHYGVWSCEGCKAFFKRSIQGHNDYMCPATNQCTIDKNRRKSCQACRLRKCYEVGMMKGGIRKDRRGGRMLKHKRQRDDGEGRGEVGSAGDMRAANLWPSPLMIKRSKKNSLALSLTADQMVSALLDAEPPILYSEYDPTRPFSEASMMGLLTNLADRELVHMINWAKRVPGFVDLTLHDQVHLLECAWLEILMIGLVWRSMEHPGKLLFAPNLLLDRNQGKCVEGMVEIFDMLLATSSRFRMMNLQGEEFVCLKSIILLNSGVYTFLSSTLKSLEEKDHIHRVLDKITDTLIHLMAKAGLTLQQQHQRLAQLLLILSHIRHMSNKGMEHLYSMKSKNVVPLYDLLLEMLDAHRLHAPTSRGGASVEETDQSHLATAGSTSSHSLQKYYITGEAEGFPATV

MCF-7 cells = experiment: Cell viability assay; assay type: cell-based, human; conditions: read-out: MCF-7 IC50
MCF-7 tumor xenograft = MCF-7 tumor xenograft model in BALB/c nude mice; assay type: in vivo; conditions: Day 32
Method in brief: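 Female BALB/c nude mice (15–18 g, 5 weeks old) received 1 × 10⁷ MCF-7 cells in 100 μL PBS into the right axillary mammary fat pad. Tumour volume (W² × L × 0.5) and body weight were measured every 2 days. Mice were sacrificed on Day 33. Tumours were assessed by IHC (Ki-67, ERα) and ERα Western blot.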

T-47D cells = experiment: Cell viability assay; assay type: cell-based, human; conditions: 72 h, read-out: T-47D IC50
T-47D^D538G cells = experiment: Cell viability assay; assay type: cell-based, human; conditions: 72 h, read-out: T-47D^D538G IC50
ERα [2] = molecular target: T2, ERα (Homo sapiens, UniProt P03372); experiment: cell-based; assay type: cell-based; conditions: for Agonist mode ERα Eff (%E2): control as 0%, 10 nmol/L E2 as 100%
T2 sequence (P03372 1-595): T1 sequence (P03372 1-595 C530S) with S530C

T-47D^Y537S cells = experiment: Cell viability assay; assay type: cell-based, human; conditions: 72 h, read-out: T-47D^Y537S IC50
LCC-2 cells = experiment: Cell viability assay on tamoxifen-resistant LCC-2 cells; assay type: cell-based; conditions: Homo sapiens, LCC2, read-out: LCC-2 IC50
ERβ = ERβ (Homo sapiens, UniProt Q92731); experiment: ER transcriptional activity; assay type: cell-based; conditions: for Antagonist mode ERβ Eff (%E2): with 10 nmol/L 17β-estradiol; for Agonist mode ERβ Eff (%E2): control as 0%, 10 nmol/L E2 as 100%
Chain of ERβ (Q92731 whole entry, the tested form may be a part): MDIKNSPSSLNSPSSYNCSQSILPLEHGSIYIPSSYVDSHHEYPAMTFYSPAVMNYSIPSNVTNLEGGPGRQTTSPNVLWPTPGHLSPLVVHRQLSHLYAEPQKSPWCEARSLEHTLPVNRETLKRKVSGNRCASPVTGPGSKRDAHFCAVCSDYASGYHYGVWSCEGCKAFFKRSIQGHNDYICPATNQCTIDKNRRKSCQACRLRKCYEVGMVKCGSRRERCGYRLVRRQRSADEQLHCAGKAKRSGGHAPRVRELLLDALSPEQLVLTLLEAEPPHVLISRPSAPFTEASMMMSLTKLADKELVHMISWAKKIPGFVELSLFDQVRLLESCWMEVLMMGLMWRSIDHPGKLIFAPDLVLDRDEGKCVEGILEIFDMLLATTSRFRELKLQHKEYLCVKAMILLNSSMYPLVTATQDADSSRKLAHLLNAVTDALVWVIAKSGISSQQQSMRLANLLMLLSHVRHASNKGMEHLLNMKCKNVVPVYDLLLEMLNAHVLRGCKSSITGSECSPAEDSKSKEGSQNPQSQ

human ERα LBD = molecular target: T3, human ERα LBD (Homo sapiens, UniProt P03372); experiment: Competitive fluorescence polarization binding assay, ERα; conditions: for RBA ERα: IC50 estradiol/IC50 compound × 100, estradiol = 100%; for α/β ratio: ratio of RBA ERα to RBA ERβ
T3 sequence (P03372 311-547 limits assumed): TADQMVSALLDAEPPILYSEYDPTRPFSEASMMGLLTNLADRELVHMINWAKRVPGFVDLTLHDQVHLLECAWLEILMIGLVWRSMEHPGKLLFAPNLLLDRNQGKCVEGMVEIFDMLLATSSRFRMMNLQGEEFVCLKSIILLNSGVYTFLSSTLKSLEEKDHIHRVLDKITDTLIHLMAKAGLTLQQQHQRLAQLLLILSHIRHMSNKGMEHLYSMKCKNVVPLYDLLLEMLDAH

human ERβ LBD = human ERβ LBD (Homo sapiens, UniProt Q92731); experiment: Competitive fluorescence polarization binding assay, ERβ; conditions: for RBA ERβ: IC50 estradiol/IC50 compound × 100, estradiol = 100%
Chain of human ERβ LBD (Q92731 264-498 limits assumed): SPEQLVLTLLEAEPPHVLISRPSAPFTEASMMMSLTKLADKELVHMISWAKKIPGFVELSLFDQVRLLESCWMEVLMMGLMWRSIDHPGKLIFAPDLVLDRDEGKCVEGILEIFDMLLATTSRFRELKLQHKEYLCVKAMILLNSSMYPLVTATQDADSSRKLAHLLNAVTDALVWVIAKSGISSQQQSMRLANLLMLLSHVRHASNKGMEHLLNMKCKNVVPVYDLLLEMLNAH

ERα [3] = molecular target: T2, ERα; experiment: Immunoblot analysis of ERα degradation in MCF-7 cells; assay type: cell-based; conditions: MCF-7 cells; for ERα degradation (immunoblot): 1 or 5 μmol/L
MCF-10A cells = assay type: cell-based, human; conditions: TI = IC50 MCF-10A / IC50 MCF-7

SMILES	IC50 (MCF-7 cells; Homo sapiens, MCF7, 72 h) [µM]	IC50 (T-47D cells; Homo sapiens, T47D) [µM]	IC50 (T-47D^D538G cells; Homo sapiens) [µM]	Antagonist mode ERα Eff (%E2) (ERα [2]; with 10 nmol/L 17β-estradiol)	IC50 (T-47D^Y537S cells; Homo sapiens) [µM]	IC50 (LCC-2 cells) [µM]	Antagonist mode ERβ Eff (%E2) (ERβ)	RBA ERα (human ERα LBD)	α/β ratio (human ERα LBD)	RBA ERβ (human ERβ LBD) [%]	ERα degradation (immunoblot) (ERα [3])	also measured
CC(C)C[C@@H](C=O)NC(=O)[C@H](CC(C)C)NC(=O)[C@H](CC(C)C)NC(=O)OCc1ccccc1 [MG-132, reference compound] (Cbz-Leu-Leu-Leu-aldehyde)	–	–	–	–	–	–	–	–	–	–	–	Effect on ERα degradation, alone (ERα [1]): no effect on ERα degradation
C[C@]12CC[C@@H]3c4ccc(O)cc4C[C@@H](CCCCCCCCC[S+]([O-])CCCC(F)(F)C(F)(F)F)[C@H]3[C@@H]1CC[C@@H]2O (some centres unmarked) [Ful, Fulvestrant, reference compound]	0.14 ± 0.05	1.76 ± 0.06	3.92 ± 0.22	80 ± 2	2.22 ± 0.17	11 ± 0.45	73 ± 1	–	–	–	–	Effect of C530S mutation on antagonistic activity (ERα C530S mutant): unaffected by this mutation; TGI (tumor growth inhibition) (MCF-7 tumor xenograft; 2 mg/kg ip every other day): 79%
CC/C(=C(\c1ccc(O)cc1)c1ccc(OCCN(C)C)cc1)c1ccccc1 [Compound 4-OHT, 4-hydroxytamoxifen, reference compound]	0.67 ± 0.08	1.95 ± 0.2	9.13 ± 0.6	–	8.9 ± 0.28	22.2 ± 1.93	11 ± 3	–	–	–	–	–
CC/C(=C(\c1ccccc1)c1ccc(OCCN(C)C)cc1)c1ccccc1 [tamoxifen, reference compound]	–	–	–	–	–	–	–	–	–	–	–	TGI (tumor growth inhibition) (MCF-7 tumor xenograft; 4 mg/kg ip every other day): 87%
CC(C)=CC(=O)Nc1ccc(C2=C(c3ccc(O)cc3)C3CC(S(=O)(=O)N(CC(F)(F)F)c4ccc(O)cc4)C2O3)cc1 (centres unmarked) [29c′]	–	–	–	–	–	–	–	15.12% and 15.12 ± 0.31%	7.37	2.05 ± 0.45	impaired degradation ability	Ki (human ERα LBD; read-out: Ki ERα): 180 pM; IC50 (MCF-7 cells; cell viability, 72 h): 0.95 ± 0.11 µM; IC50 (T-47D cells; cell viability): 5.52 ± 0.27 µM; IC50 (T-47D^D538G cells; cell viability): 5 ± 0.36 µM; Ki (human ERβ LBD; read-out: Ki ERβ): 0.00325 µM; IC50 (T-47D^Y537S cells; cell viability): 4.05 ± 0.27 µM
CCN(c1ccc(O)cc1)S(=O)(=O)C1CC2OC1C(c1ccc(O)cc1)=C2c1ccc(NC(=O)C=C(C)C)cc1 (centres unmarked) [Compound 29i, N-(4-(5-(N-Ethyl-N-(4-hydroxyphenyl)sulfamoyl)-3-(4-hydroxyphenyl)-7-oxabicyclo[2.2.1]hept-2-en-2-yl)phenyl)-3-methylbut-2-enamide]	0.071 ± 0.027	3.49 ± 0.06	4.25 ± 0.19	62 ± 5	1.89 ± 0.17	4.07 ± 0.13	78 ± 2	29.85 ± 1.09%	5.83	5.12 ± 0.39	effective in inducing ERα degradation	Ki (human ERα LBD): 90 pM; TI (therapeutic index) (MCF-10A cells): 122.82; Ki (human ERβ LBD): 0.0013 µM; ERα degradation (immunoblot) at 1 μmol/L (ERα [3]): efficient ability to degrade ERα; IC50 (ERα [2]): 0.066 µM; Agonist mode ERα Eff (%E2) (ERα [2]): 15 ± 2 %E2; IC50 (ERβ): 1.02 µM; Agonist mode ERβ Eff (%E2) (ERβ): 34 ± 2 %E2
COc1ccc(N(CC(F)(F)F)S(=O)(=O)C2CC3OC2C(c2ccc(O)cc2)=C3c2ccc(NC(=O)C=C(C)C)cc2)cc1 (centres unmarked) [Compound 29f, N-(4-(3-(4-Hydroxyphenyl)-5-(N-(4-methoxyphenyl)-N-(2,2,2-trifluoroethyl)sulfamoyl)-7-oxabicyclo[2.2.1]hept-2-en-2-yl)phenyl)-3-methylbut-2-enamide]	0.094 ± 0.001	8.58 ± 0.36	8.53 ± 0.47	35 ± 2	> 31	15.1 ± 1.37	13 ± 1	14.48 ± 0.65%	8.83	1.64 ± 0.45	effective in inducing ERα degradation	Ki (human ERα LBD; read-out: Ki ERα): 190 pM; TI (therapeutic index) (MCF-10A cells): 54.89; Ki (human ERβ LBD; read-out: Ki ERβ): 0.00407 µM; ERα degradation (immunoblot) at 1 μmol/L (ERα [3]): efficient ability to degrade ERα; Agonist mode ERα Eff (%E2) (ERα [2]): 65 ± 5 %E2; EC50 (ERα [2]; read-out: Agonist mode ERα EC50, HEK-293T luciferase): 4.91 µM; IC50 (ERα [2]; read-out: Antagonist mode ERα IC50, with 10 nmol/L 17β-estradiol): 0.21 µM; Agonist mode ERβ Eff (%E2) (ERβ): 9 ± 2 %E2
